{
  "source": "ChEMBL document CHEMBL4368871",
  "about": "“Flush with a flash: natural three-component antimicrobial combinations based on S-nitrosothiols, controlled superoxide formation and \"domino\" reactions leading to peroxynitrite” (Medchemcomm, 2018)",
  "key": {"[1]": {"test": "Induction of peroxynitrite anion generation assessed as peroxynitrite anion level in presence of riboflavin by DHR-123 indicator based spectrofluorometric method", "type": "functional", "in_short": "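Peroxynitrite was generated by the S-nitrosothiol with riboflavin (250, 500, 1000 μM) illuminated by a standard lamp (0.6 Lumen, 310 K), followed over 2–24 h. It was detected by oxidation of dihydrorhodamine 123 to fluorescent rhodamine 123, with excitation at 485 nm and emission at 530 nm.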"}, "[2]": {"test": "Induction of peroxynitrite anion generation assessed as peroxynitrite anion level in presence of xanthine/xanthine oxidase by DHR-123 indicator based spectrofluorometric method", "type": "functional", "in_short": "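Peroxynitrite was generated by the S-nitrosothiol with xanthine (400 μM) and xanthine oxidase (50 mU mL–1), the reaction being started by adding substrate or enzyme. It was quantified spectrofluorometrically by dihydrorhodamine 123 oxidation to rhodamine 123, with excitation at 485 nm and emission at 530 nm.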"}, "Escherichia coli [3]": {"system": "Escherichia coli", "test": "Dark toxicity against Escherichia coli at 250 to 1000 uM in presence of riboflavin measured up to 24 hrs", "type": "organism-based", "settings": "in vivo", "in_short": "(§1)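 E. coli was treated with the riboflavin (250, 500, 1000 μM) plus RSNO (250–1000 μM) system and incubated 24 h at 37 °C in the dark. Growth was read as OD at 570 nm at 0 and 24 h. Medium-only and antibiotic-mix controls were included, plus riboflavin and RSNO dilution controls. Triplicates on three occasions (n = 9).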"}, "Escherichia coli [4]": {"system": "Escherichia coli", "test": "Dark toxicity against Escherichia coli at 250 to 1000 uM measured under dark condition up to 24 hrs", "type": "organism-based", "settings": "in vivo", "in_short": "as §1"}, "Steinernema feltiae [5]": {"system": "Steinernema feltiae", "test": "Nematocidal activity against Steinernema feltiae at 250 to 1000 uM in presence of riboflavin measured under dark condition up to 24 hrs", "type": "functional, organism-based", "in_short": "(§2)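 S. feltiae nematodes were exposed to riboflavin (500 or 1000 μM) with the S-nitrosothiol, incubated 24 h at 37 °C without light. Controls were medium plus nematodes (negative), penicillin/streptomycin/amphotericin B (positive), and 1000 μM riboflavin or RSNO alone. Triplicates on three occasions (n = 9).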"}, "Steinernema feltiae [6]": {"system": "Steinernema feltiae", "test": "Nematocidal activity against Steinernema feltiae at 250 to 1000 uM measured under dark condition up to 24 hrs", "type": "functional, organism-based", "in_short": "as §2"}, "Escherichia coli [7]": {"system": "Escherichia coli", "test": "Antimicrobial activity against Escherichia coli assessed as microbial growth at 250 to 1000 uM measured up to 24 hrs in presence of riboflavin under day light exposure relative to control", "type": "functional", "in_short": "(§3)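 E. coli was exposed to riboflavin (250, 500, 1000 μM) plus the S-nitrosothiol at 250, 500 or 1000 μM. Incubation was 24 h at 37 °C under a daylight LED (0.6 Lumen). Growth was read as OD at 570 nm at 0 h and 24 h. Controls were medium plus organism, antibiotic/antifungal mix, and riboflavin or RSNO alone. Triplicates on three occasions (n = 9), one-way ANOVA.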"}, "Escherichia coli [8]": {"system": "Escherichia coli", "test": "Antimicrobial activity against Escherichia coli assessed as reduction in microbial growth measured up to 24 hrs in presence of riboflavin under day light exposure", "type": "functional, organism-based", "in_short": "as §3"}, "Bacillus cereus": {"system": "Bacillus cereus", "test": "Antimicrobial activity against Bacillus cereus assessed as microbial growth at 250 to 1000 uM measured up to 24 hrs in presence of xanthine/xanthine oxidase", "type": "functional", "in_short": "(§4)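 Xanthine (400 μM) and xanthine oxidase (50 mU mL–1) were combined with the S-nitrosothiol at 250, 500 and 1000 μM. Growth was read as optical density at 570 nm at 0 h and after 24 h at 37 °C. Controls were medium plus organism (negative) and penicillin/streptomycin/amphotericin B (positive). Runs were in triplicate on three occasions (n = 9), analysed by one-way ANOVA.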"}, "Saccharomyces cerevisiae": {"system": "Saccharomyces cerevisiae", "test": "Antimicrobial activity against Saccharomyces cerevisiae assessed as microbial growth at 250 to 1000 uM measured up to 24 hrs in presence of xanthine/xanthine oxidase", "type": "functional", "in_short": "as §4"}, "Candida tropicalis": {"system": "Candida tropicalis", "test": "Antimicrobial activity against Candida tropicalis assessed as reduction in microbial growth at 250 to 1000 uM measured up to 24 hrs in presence of xanthine/xanthine oxidase", "type": "functional, organism-based", "in_short": "as §4"}, "Steinernema feltiae [9]": {"system": "Steinernema feltiae", "test": "Nematocidal activity against Steinernema feltiae assessed as nematode viability at 250 to 1000 uM measured up to 24 hrs in presence of xanthine/xanthine oxidase", "type": "functional"}, "Steinernema feltiae [10]": {"system": "Steinernema feltiae", "test": "Nematocidal activity against Steinernema feltiae assessed as nematode viability at 250 to 1000 uM measured up to 24 hrs in presence of xanthine oxidase", "type": "functional"}},
  "note": "The source made the active and inactive calls. The rule behind the calls is not given here.",
  "data": [
    {"compound": "N[C@@H](CCC(=O)N[C@@H](CSN=O)C(=O)NCC(=O)O)C(=O)O", "note": "[S-NITROSOGLUTATHIONE]", "values": [
      {"measurement": "Activity", "setting": "[1]", "result": 18.9, "unit": "µM"},
      {"measurement": "Activity", "setting": "[2]", "result": 17.1, "unit": "µM"},
      {"measurement": "Activity", "setting": "Escherichia coli [3]", "result": "Non-Toxic"},
      {"measurement": "Activity", "setting": "Escherichia coli [4]", "result": "Non-Toxic"},
      {"measurement": "Activity", "setting": "Steinernema feltiae [5]", "result": "inactive"},
      {"measurement": "Activity", "setting": "Steinernema feltiae [6]", "result": "inactive"},
      {"measurement": "Activity", "setting": "Escherichia coli [7]", "result": 20, "unit": "%"},
      {"measurement": "Activity", "setting": "Escherichia coli [8]", "result": "Dose-dependent effect"},
      {"measurement": "Activity", "setting": "Bacillus cereus", "result": 6, "unit": "%"},
      {"measurement": "Activity", "setting": "Saccharomyces cerevisiae", "result": 9, "unit": "%"},
      {"measurement": "Activity", "setting": "Candida tropicalis", "result": "inactive"},
      {"measurement": "Activity", "setting": "Steinernema feltiae [9]", "result": "<10", "unit": "%"},
      {"measurement": "Activity", "setting": "Steinernema feltiae [10]", "result": 50, "unit": "%"}
    ]},
    {"compound": "CC(=O)N[C@@H](C(=O)O)C(C)(C)SN=O", "values": [
      {"measurement": "Activity", "setting": "[1]", "result": 20.4, "unit": "µM"},
      {"measurement": "Activity", "setting": "[2]", "result": 15.4, "unit": "µM"},
      {"measurement": "Activity", "setting": "Escherichia coli [8]", "result": "Dose-dependent effect"},
      {"measurement": "Activity", "setting": "Bacillus cereus", "result": "Active"},
      {"measurement": "Activity", "setting": "Saccharomyces cerevisiae", "result": "Active"},
      {"measurement": "Activity", "setting": "Candida tropicalis", "result": "inactive"},
      {"measurement": "Activity", "setting": "Steinernema feltiae [9]", "result": "<10", "unit": "%"},
      {"measurement": "Activity", "setting": "Steinernema feltiae [10]", "result": 50, "unit": "%"}
    ]}
  ]
}
